Calls of active or inactive are those of the source. The calls are words filed in the database; no cut-off is given here. A value given as a limit tells only on which side of the number the result lay.

The subject of one assay is NCI-H1650. Kind of assay: Cytotoxicity against human NCI-H1650 cells assessed as growth inhibition after 48 hrs by MTT assay. Type of assay: functional.
Details: not given
The procedure, abridged: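 H1650 cells were exposed to drug for 48 h at five concentrations bracketing 1–40 μM in 10 μM steps, with MTT read-out. GI50 is given only where the data form a sigmoidal dose response.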
Take `O=S(=O)(CCCN1c2ccccc2CCc2ccc(Cl)cc21)c1ccc(OC(F)(F)F)cc1`: the GI50 entry is “inactive”. For `COC(=O)NCCN1c2ccccc2Sc2ccc(Cl)cc21`, the GI50 result is “inactive”. `O=S(=O)(NCCCN1c2ccccc2CCc2ccccc21)N1CCOCC1`: the GI50 entry is “inactive”. As for `O=S(=O)(NCCCCN1c2ccccc2CCc2ccc(Cl)cc21)c1ccc(C(F)(F)F)cc1`, the GI50 result is “inactive”.

Turning to `O=S(=O)(NCCCN1c2ccccc2CCc2ccccc21)C(F)(F)F`, the GI50 entry is “inactive”.

In the case of `COc1ccc(OC(=O)NCCCN2c3ccccc3Sc3ccc(Cl)cc32)cc1`, the GI50 entry was “inactive”. The same measure, in the same setting: the entry for `O=S(=O)(NCCCN(c1ccccc1)c1cccc(Cl)c1)c1ccc(C(F)(F)F)cc1` is “inactive”.

Staying with this assay, now noted: NCI-H1650, 48 h.
On to `CN(C)CCC=C1c2ccccc2COc2ccccc21` [DOXEPIN], for which the GI50 was greater than 40 µM. As for `CN(C)CCCN1c2ccccc2Sc2ccc(Cl)cc21` [CHLORPROMAZINE], the GI50 came to 30.3 µM. Still for that read-out and setting: the value for `O=C(NCCCN1c2ccccc2CCc2ccc(Cl)cc21)Nc1ccc(OC(F)(F)F)cc1` was greater than 40 µM. As for `NCCCN1c2ccccc2Sc2ccc(Cl)cc21`, the GI50 stood at 10 µM. Still for that read-out and setting: the value for `O=S(=O)(NC1CCC2(OC1)c1ccccc1CCc1ccccc12)c1ccc(F)cc1` (stereo unspecified) was 20 µM. As for `CC(CNS(=O)(=O)c1ccc(Cl)cc1)CN1c2ccccc2CCc2ccccc21` (stereo unspecified), the GI50 turned out to be 23 µM. Regarding `O=S(=O)(NCCCN1c2ccccc2CCc2ccc(Cl)cc21)c1ccc(Cl)cc1`, the GI50 came out at 20 µM. As to `CCN(CC)C(C)CN1c2ccccc2Sc2ccccc21` (stereo unspecified) [ETHOPROPAZINE], the GI50 is greater than 40 µM. Turning to `O=S(=O)(NCCCN1c2ccccc2CCc2ncccc21)c1ccc(OC(F)(F)F)cc1`, the GI50 was found to be 27 µM. For the molecule `N#Cc1ccc(S(=O)(=O)NCCC=C2c3ccccc3CCc3ccccc32)cc1`, the GI50 worked out at 25 µM. Take `O=S(=O)(NCCCN1c2ccccc2CCc2ccc(Cl)cc21)c1cccc(OC(F)(F)F)c1`: the GI50 was 20 µM. As to `O=S(=O)(NCCCN1c2ccccc2CCc2ccccc21)c1ccc(OC(F)(F)F)cc1`, the GI50 is 22 µM. Regarding `O=S(=O)(NCCCN1c2ccccc2CCc2cccnc21)c1ccc(OC(F)(F)F)cc1`, the GI50 stood at 22 µM. Still for that read-out and setting: the value for `O=S(=O)(NCCCN1c2ccccc2OCc2cccnc21)c1ccc(Cl)cc1` was greater than 40 µM. Same read-out and setting: the value for `O=S(=O)(NCCC=C1c2ccccc2CCc2ccccc21)c1ccc(OC(F)(F)F)cc1` was 20 µM; that for `COC(=O)NCCCCN1c2ccccc2Sc2ccc(Cl)cc21` was greater than 40 µM; that for `CS(=O)(=O)c1ccc(S(=O)(=O)NCCCN2c3ccccc3CCc3ccc(Cl)cc32)cc1` was 15.1 µM.

Take `COc1ccc(S(=O)(=O)NCCCN2c3ccccc3CCc3ccc(Cl)cc32)cc1`: the GI50 was 24.4 µM.

As to `O=S(=O)(NC[C@@H](O)CN1c2ccccc2CCc2ccccc21)c1ccc(OC(F)(F)F)cc1`, the GI50 is 18 µM. `CC(CNS(=O)(=O)c1ccc(OC(F)(F)F)cc1)CN1c2ccccc2CCc2ccccc21` (stereo unspecified): the GI50 came to 20 µM. Turning to `O=S(=O)(NC1CCC(=C2c3ccccc3CCc3ccccc32)CC1)c1ccc(Cl)cc1` (stereo unspecified), the GI50 worked out at 20 µM.

In the case of `CC(=O)NCCCN1c2ccccc2Sc2ccc(Cl)cc21`, the GI50 was greater than 40 µM. Still for that read-out and setting: the value for `O=S(=O)(NCCCN1c2ccccc2CCc2ccccc21)c1ccc(C(F)(F)F)cc1` was 14.3 µM; that for `O=S(=O)(NC1CCCC(=C2c3ccccc3CCc3ccccc32)C1)c1ccc(Cl)cc1` (stereo unspecified) was 17 µM; that for `O=S(=O)(N[C@H]1CC[C@H](N2c3ccccc3CCc3ccccc32)CC1)c1ccc(OC(F)(F)F)cc1` was 10 µM.

`O=S(=O)(NCCCN1c2ccccc2Sc2ccc(Cl)cc21)c1ccc(Oc2ccccc2)cc1`: the GI50 is greater than 40 µM. On the same count and under the same terms, the value for `O=S(=O)(NCCCN1c2ccccc2CCc2ccc(Cl)cc21)c1cccc2ccccc12` was greater than 40 µM.

Regarding `Cn1c(=O)oc2cc(S(=O)(=O)NCCCN3c4ccccc4CCc4ccccc43)ccc21`, the GI50 is greater than 40 µM.

On to `O=S(=O)(NCCCN1c2ccccc2CCc2ccccc21)c1ccc(Cl)cc1`, for which the GI50 is 20.6 µM.

Broadly, the GI50 is the concentration that inhibits growth by half.
